In ChEMBL document CHEMBL1649522, “Effect of rifampin, a potent inducer of drug-metabolizing enzymes, on the pharmacokinetics of raltegravir” (Antimicrob Agents Chemother, 2009):

What was measured:
Format in all cases: ADME, organism-based
[1] = Primary phase half life in healthy human at […], po administered as single dose in presence of […], po rifampin; details: in vivo
Method in brief: (§1)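 Study 1: open-label two-period fixed-sequence design in healthy adults (nine completed). A single 400 mg oral dose was given fasted (8 h before, 4 h after), then after at least 4 days washout, 600 mg rifampin orally once daily for 15 days, with 400 mg raltegravir given on day 14. Plasma sampled 0–48 h; LC-MS/MS (LLOQ 2 ng/ml). Biexponential fit weighted 1/(predicted concentration)²; t1/2 = ln(2)/α or β.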

[2] = Terminal half life in healthy human at […], po administered as single dose in presence of […], po rifampin; details: in vivo, read-out: beta t1/2 (converted); method in brief: as §1
[3] = Cmin in healthy human at […], po administered as single dose after 12 hrs; set-up: route oral; details: in vivo, read-out: Cmin
Method in brief: (§2)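 Healthy male and female subjects (n=9), fasted 8 h before and 4 h after a single oral 400 mg raltegravir dose. Plasma sampled 0–48 h postdose and measured by liquid-liquid extraction then reverse-phase HPLC-MS/MS (LLOQ 2 ng/ml). AUC0-∞ from a biexponential fit plus linear/log trapezoidal rule. Cmax and Tmax read from the data. C12 taken at the nominal 12 h sample.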

[4] = Cmax in healthy human at […], po BID for 14 days in presence of […], po rifampin; set-up: route oral; details: in vivo
Method in brief: (§3)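 Same subjects given raltegravir 800 mg orally every 12 h plus rifampin 600 mg orally once daily for 14 days. A light meal was taken 2 h before the day 14 morning dose. Plasma sampled 0–12 h postdose and assayed by HPLC-MS/MS. AUC0-12 by linear-up/log-down trapezoidal rule. Cmax, Tmax and C12 read directly.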

[5] = Terminal half life in healthy human at […], po administered as single dose; set-up: route oral; details: in vivo, read-out: beta t1/2 (converted); method in brief: as §1
[6] = Cmin in healthy human at […], po BID for 4 days after 12 hrs; set-up: route oral; details: in vivo, read-out: Cmin
Method in brief: (§4)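 Healthy male and female subjects given raltegravir 400 mg orally every 12 h for 4 days. A light meal was taken 2 h before the day 4 morning dose. Plasma sampled 0–12 h after that dose and assayed by HPLC-MS/MS (LLOQ 2 ng/ml). AUC0-12 by linear-up/log-down trapezoidal rule. Cmax, Tmax and nominal 12 h C12 read from the data.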

[7] = AUC (0 to infinity) in healthy human at […], po administered as single dose; set-up: time infinity, route oral; details: plasma; method in brief: as §2
[8] = AUC (0 to infinity) in healthy human at […], po administered as single dose in presence of […], po rifampin; set-up: route oral, time infinity; details: plasma
Method in brief: (§5)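 Same subjects after a washout of at least 4 days, given rifampin 600 mg orally once daily for 15 days. On day 14, a single fasted oral 400 mg raltegravir dose was given with rifampin. Plasma sampled 0–48 h postdose and assayed by HPLC-MS/MS. AUC0-∞ by biexponential fit plus trapezoidal rule. Cmax, Tmax and nominal 12 h C12 read directly.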

[9] = Cmax in healthy human at […], po administered as single dose in presence of […], po rifampin; set-up: route oral; details: in vivo; method in brief: as §5
[10] = Primary phase half life in healthy human at […], po administered as single dose; set-up: route oral; details: in vivo; method in brief: as §1
[11] = Tmax in healthy human at […], po BID for 14 days in presence of […], po rifampin; details: in vivo; method in brief: as §3
[12] = Tmax in healthy human at […], po administered as single dose in presence of […], po rifampin; details: in vivo; method in brief: as §5
[13] = Cmin in healthy human at […], po administered as single dose after 12 hrs in presence of […], po rifampin; details: in vivo, read-out: Cmin; method in brief: as §5
[14] = Cmin in healthy human at […], po BID for 14 days after 12 hrs in presence of […], po rifampin; details: in vivo, read-out: Cmin; method in brief: as §3
[15] = Cmax in healthy human at […], po administered as single dose; set-up: route oral; details: in vivo; method in brief: as §2
[16] = AUC(0 to 12 hrs) in healthy human at […], po BID for 14 days in presence of […], po rifampin; set-up: time < 12 hr, route oral; details: plasma; method in brief: as §3
[17] = AUC(0 to 12 hrs) in healthy human at […], po BID for 4 days; set-up: time < 12 hr, route oral; details: plasma; method in brief: as §4

half-life [1]: 0.93 h | half-life [2]: 9.6 h | concentration at 12 h [3]: 92.1 nM | Cmax [4]: 1950 nM | half-life [5]: 8.5 h | concentration at 12 h [6]: 92.5 nM | AUC(0-inf) [7]: 27.6 µM·h | AUC(0-inf) [8]: 16.5 µM·h | Cmax [9]: 5340 nM | half-life [10]: 1.07 h | Tmax [11]: 1.75 h | Tmax [12]: 3 h | concentration at 12 h [13]: 36.3 nM | concentration at 12 h [14]: 43.5 nM | Cmax [15]: 8610 nM | AUC at 12 h [16]: 5.85 µM·h | AUC at 12 h [17]: 4.61 µM·h
Compound: Cc1nnc(C(=O)NC(C)(C)c2nc(C(=O)NCc3ccc(F)cc3)c(O)c(=O)n2C)o1 [RALTEGRAVIR]
